In ChEMBL document CHEMBL1933017, “Synthesis and biological evaluation of some thiazolidinones as antimicrobial agents” (2012) one finds zone of inhibition and MIC data, which are given here for four compounds.

Assay [1] has as its system Staphylococcus aureus. Description: Antibacterial activity against Staphylococcus aureus at 100 ug/disc after 24 hrs by disc diffusion method. Conditions: read-out: DIZ. The format is functional. The essentials:
(§1)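 Paper disc diffusion on autoclaved Mueller-Hinton agar poured 5 mm deep. Agar was swab-inoculated with 10⁵ CFU/mL suspension (0.5 McFarland). Discs 6.25 mm across were soaked in compound solution in DMSO (3.12–100 µg/mL) and plates incubated 24 h at (37 ± 1) °C. Read-out was inhibition zone (mm). DMSO control disc; ciprofloxacin or ketoconazole reference, 100 µg/disc. Mean of three independent experiments.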
(Agar diffusion results depend on both activity and mobility in agar.)

Assay [2] has as its system Proteus vulgaris. The assay can be described thus: Antibacterial activity against Proteus vulgaris after 24 hrs by agar streak dilution method. The format is functional. In short, it runs like this:
(§2)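 MIC by agar streak dilution. Graded amounts of DMSO stock (100 μg/mL) were mixed into molten sterile nutrient agar and poured 4–5 mm deep. Serial concentrations spanned 3.12–100 µg/mL. Plates were inoculated with about 10⁵ CFU/mL of bacterial suspension and incubated at (37 ± 1) °C for 24 h. Each value is the mean of three independent experiments.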

In assay [3] the test system is Candida albicans. Description: Antifungal activity against Candida albicans after 48 hrs by agar streak dilution method. In kind it is functional. The essentials:
(§3)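 Fungal MIC by agar streak dilution on Sabouraud dextrose agar, poured 4–5 mm deep. Compound from a DMSO stock (100 μg/mL) was incorporated at serial concentrations of 3.12–100 µg/mL. Plates were inoculated with about 10⁵ CFU/mL of suspension and incubated at (37 ± 1) °C for 48 h. Each value is the mean of three independent experiments.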

In assay [4] the test system is Bacillus cereus. The assay can be described thus: Antibacterial activity against Bacillus cereus after 24 hrs by agar streak dilution method. The format is functional. In short, it runs like this: as §2
Assay [5] concerns Pseudomonas aeruginosa. The assay can be described thus: Antibacterial activity against Pseudomonas aeruginosa at 100 ug/disc after 24 hrs by disc diffusion method. The format is functional. The settings on record: read-out: DIZ. The essentials:
as §1

Assay [6] relates to Staphylococcus aureus. The assay can be described thus: Antibacterial activity against Staphylococcus aureus after 24 hrs by agar streak dilution method. The format is functional. The essentials:
as §2

The subject of assay [7] is Bacillus cereus. Description: Antibacterial activity against Bacillus cereus at 100 ug/disc after 24 hrs by disc diffusion method. The format is functional. The settings on record: read-out: DIZ. The essentials:
as §1

Assay [8] has as its system Salmonella typhi. The assay can be described thus: Antibacterial activity against Salmonella Typhi after 24 hrs by agar streak dilution method. In kind it is functional, Salmonella enterica subsp. enterica serovar Typhi. The settings on record: Salmonella enterica. In short, it runs like this:
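Agar streak dilution: DMSO stock (100 µg/mL) graded into molten sterile nutrient agar, poured 4–5 mm deep and solidified. Plates carry serial dilutions spanning 3.12–100 µg/mL. Applied ~10⁵ CFU/mL suspension, then incubated 24 h at (37 ± 1) °C. MIC read as the lowest inhibitory concentration; each value is the mean of three independent experiments.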

Assay [9] deals with Klebsiella pneumoniae. The assay can be described thus: Antibacterial activity against Klebsiella pneumoniae at 100 ug/disc after 24 hrs by disc diffusion method. In kind it is functional. Conditions: read-out: DIZ. In short, it runs like this:
as §1

The subject of assay [10] is Aspergillus fumigatus. The assay can be described thus: Antifungal activity against Aspergillus fumigatus at 100 ug/disc after 24 hrs by disc diffusion method. In kind it is functional. The settings on record: read-out: DIZ. In short, it runs like this: as §1
The subject of assay [11] is Salmonella typhi. The assay can be described thus: Antibacterial activity against Salmonella Typhi at 100 ug/disc after 24 hrs by disc diffusion method. The format is functional, Salmonella enterica subsp. enterica serovar Typhi. Conditions: Salmonella enterica, read-out: DIZ. The essentials: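 Paper disc diffusion on Mueller-Hinton agar poured 5 mm deep; 10⁵ CFU/mL suspension (0.5 McFarland) swabbed over surface. 6.25 mm filter paper discs soaked in compound in DMSO, incubated 24 h at (37 ± 1) °C; inhibition zone diameter in mm. DMSO disc as blank; ciprofloxacin 100 µg/disc as reference. Mean of three independent experiments.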

Assay [12] deals with Shigella flexneri. The assay can be described thus: Antibacterial activity against Shigella flexneri at 100 ug/disc after 24 hrs by disc diffusion method. In kind it is functional. The settings on record: read-out: DIZ. The essentials:
as §1

Assay [13] relates to Aspergillus fumigatus. Description: Antifungal activity against Aspergillus fumigatus after 48 hrs by agar streak dilution method. The format is functional. The essentials: as §3
The test system of assay [14] is Proteus vulgaris. The assay can be described thus: Antibacterial activity against Proteus vulgaris at 100 ug/disc after 24 hrs by disc diffusion method. The format is functional. Conditions: read-out: DIZ. In short, it runs like this: as §1
Assay [15] deals with Shigella flexneri. The assay can be described thus: Antibacterial activity against Shigella flexneri after 24 hrs by agar streak dilution method. In kind it is functional. The essentials: as §2
The test system of assay [16] is Aspergillus clavatus. Description: Antifungal activity against Aspergillus clavatus at 100 ug/disc after 24 hrs by disc diffusion method. The format is functional. Conditions: read-out: DIZ. In short, it runs like this:
as §1

Assay [17] deals with Aspergillus niger. Description: Antifungal activity against Aspergillus niger after 48 hrs by agar streak dilution method. In kind it is functional. In short, it runs like this:
as §3

Assay [18] deals with Candida albicans. Description: Antifungal activity against Candida albicans at 100 ug/disc after 24 hrs by disc diffusion method. The format is functional. The settings on record: read-out: DIZ. The essentials: as §1
Assay [19] relates to Klebsiella pneumoniae. The assay can be described thus: Antibacterial activity against Klebsiella pneumoniae […] after 24 hrs by agar streak dilution method. In kind it is functional.
Assay [20] has as its system Aspergillus niger. Description: Antifungal activity against Aspergillus niger at 100 ug/disc after 24 hrs by disc diffusion method. The format is functional. Conditions: read-out: DIZ. In short, it runs like this: as §1
For assay [21], the system named is Escherichia coli. Description: Antibacterial activity against Escherichia coli after 24 hrs by agar streak dilution method. In kind it is functional. In short, it runs like this: as §2
For assay [22], the system named is Pseudomonas aeruginosa. Description: Antibacterial activity against Pseudomonas aeruginosa […] after 24 hrs by agar streak dilution method. The format is functional.
In assay [23] the test system is Escherichia coli. The assay can be described thus: Antibacterial activity against Escherichia coli at 100 ug/disc after 24 hrs by disc diffusion method. In kind it is functional. Conditions: read-out: DIZ. In short, it runs like this:
as §1

Assay [24] has as its system Aspergillus clavatus. The assay can be described thus: Antifungal activity against Aspergillus clavatus after 48 hrs by agar streak dilution method. The format is functional. In short, it runs like this: as §3

By MIC is commonly meant the least concentration at which growth counts as inhibited. Read a high MIC as weaker potency.

Values after ≈ are worked out from the molar mass of the structure shown. A value given as a limit tells only on which side of the number the result lay.

As to `CCN1CCN(CC2SC(c3ccc(C)cc3)N(c3ccc(Nc4nc(Oc5cc(=O)n(C)c6ccccc56)nc(N(C)C)n4)cc3)C2=O)CC1` (stereo unspecified), the zone of inhibition at 100 µg/disc in the assay on Staphylococcus aureus [1] amounted to 26 mm; in the assay with Pseudomonas aeruginosa [5], 26 mm; in the assay on Bacillus cereus [7] it was 24 mm; in the assay on Klebsiella pneumoniae [9], 24 mm; in the assay on Aspergillus fumigatus [10], 24 mm; in the assay on Salmonella typhi [11], 23 mm. Further, the zone of inhibition at 100 µg/disc in the assay with Shigella flexneri [12] came out at 24 mm; with Proteus vulgaris [14], 27 mm; in the assay with Aspergillus clavatus [16], 26 mm; in the assay on Candida albicans [18], 23 mm; with Aspergillus niger [20], 21 mm; with Escherichia coli [23], 24 mm. For the same compound, the MIC worked out at 6.25 µg/mL (≈ 8.85 µM) in the assay on Proteus vulgaris [2]; 50 µg/mL (≈ 70.8 µM) with Candida albicans [3]; 50 µg/mL (≈ 70.8 µM) in the assay on Bacillus cereus [4]; 50 µg/mL (≈ 70.8 µM) in the assay with Staphylococcus aureus [6]; 50 µg/mL (≈ 70.8 µM) in the assay on Salmonella typhi [8]; 50 µg/mL (≈ 70.8 µM) against Aspergillus fumigatus [13]. Besides, the MIC against Shigella flexneri [15] was 50 µg/mL (≈ 70.8 µM); in the assay on Aspergillus niger [17] it was 100 µg/mL (≈ 142 µM); against Klebsiella pneumoniae [19] it was 50 µg/mL (≈ 70.8 µM); against Escherichia coli [21], 25 µg/mL (≈ 35.4 µM); in the assay with Pseudomonas aeruginosa [22], 6.25 µg/mL (≈ 8.85 µM); in the assay on Aspergillus clavatus [24] it was 25 µg/mL (≈ 35.4 µM).
In the case of `CCN1CCN(CC2SC(c3ccc(F)cc3)N(c3ccc(Nc4nc(Oc5cc(=O)n(C)c6ccccc56)nc(N(C)C)n4)cc3)C2=O)CC1` (stereo unspecified), the zone of inhibition at 100 µg/disc in the assay with Staphylococcus aureus [1] was found to be 27 mm; with Pseudomonas aeruginosa [5] it was 25 mm; in the assay on Bacillus cereus [7] it was 28 mm; in the assay on Klebsiella pneumoniae [9], 25 mm; in the assay with Aspergillus fumigatus [10], 28 mm; in the assay on Salmonella typhi [11] it was 27 mm. Besides, the zone of inhibition at 100 µg/disc was 19 mm in the assay on Shigella flexneri [12]; 22 mm with Proteus vulgaris [14]; 25 mm in the assay on Aspergillus clavatus [16]; 25 mm in the assay with Candida albicans [18]; 26 mm in the assay with Aspergillus niger [20]; 28 mm with Escherichia coli [23]. Moreover, the minimal inhibitory concentration (MIC) stood at 25 µg/mL (≈ 35.2 µM) in the assay on Proteus vulgaris [2]; 25 µg/mL (≈ 35.2 µM) against Candida albicans [3]; 6.25 µg/mL (≈ 8.8 µM) with Bacillus cereus [4]; 6.25 µg/mL (≈ 8.8 µM) against Staphylococcus aureus [6]; 6.25 µg/mL (≈ 8.8 µM) with Salmonella typhi [8]; 12.5 µg/mL (≈ 17.6 µM) against Aspergillus fumigatus [13]. Further, the MIC with Shigella flexneri [15] was 25 µg/mL (≈ 35.2 µM); against Aspergillus niger [17] it was 12.5 µg/mL (≈ 17.6 µM); with Klebsiella pneumoniae [19], 25 µg/mL (≈ 35.2 µM); against Escherichia coli [21], 6.25 µg/mL (≈ 8.8 µM); with Pseudomonas aeruginosa [22], 12.5 µg/mL (≈ 17.6 µM); in the assay on Aspergillus clavatus [24], 25 µg/mL (≈ 35.2 µM).
Take `O=C(O)c1cn(C2CC2)c2cc(N3CCNCC3)c(F)cc2c1=O` [CIPROFLOXACIN]: the zone of inhibition at 100 µg/disc with Staphylococcus aureus [1] came to 30 mm; in the assay on Pseudomonas aeruginosa [5] it was 33 mm; in the assay with Bacillus cereus [7] it was 31 mm; with Klebsiella pneumoniae [9] it was 33 mm; in the assay with Salmonella typhi [11] it was 30 mm; in the assay with Shigella flexneri [12], 32 mm. The zone of inhibition at 100 µg/disc was found to be 31 mm in the assay on Proteus vulgaris [14] and 32 mm with Escherichia coli [23]. In addition, the minimal inhibitory concentration (MIC) against Proteus vulgaris [2] is 1 µg/mL (≈ 3.02 µM); against Bacillus cereus [4] it was 1 µg/mL (≈ 3.02 µM); in the assay with Staphylococcus aureus [6], 1 µg/mL (≈ 3.02 µM); against Salmonella typhi [8], 1 µg/mL (≈ 3.02 µM); in the assay on Shigella flexneri [15], no more than 3 µg/mL; with Klebsiella pneumoniae [19], 1 µg/mL (≈ 3.02 µM). In the assay with Pseudomonas aeruginosa [22], this compound had a minimal inhibitory concentration (MIC) of 1 µg/mL (≈ 3.02 µM).
Regarding `CC(=O)N1CCN(c2ccc(OCC3COC(Cn4ccnc4)(c4ccc(Cl)cc4Cl)O3)cc2)CC1` (stereo unspecified) [KETOCONAZOLE], the minimal inhibitory concentration (MIC) against Candida albicans [3] is 1 µg/mL (≈ 1.88 µM); in the assay with Aspergillus fumigatus [13] it was 1 µg/mL (≈ 1.88 µM); against Aspergillus niger [17], no more than 3 µg/mL; against Aspergillus clavatus [24], 1 µg/mL (≈ 1.88 µM). Besides, the zone of inhibition at 100 µg/disc in the assay on Aspergillus fumigatus [10] amounted to 29 mm; with Aspergillus clavatus [16], 31 mm; in the assay on Candida albicans [18], 33 mm; in the assay on Aspergillus niger [20] it was 30 mm.
